CHOP UPR activ – apoptotic UPR (CHOP) activation; CHO-CHOP luciferase reporter, luminescence; percent of tunicamycin response over DMSO baseline; activation, % at 10 µM; 330,000 compounds, 0.34% hits; AID 449763;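 active = at 10 µM dose, activation of 40% or more, normalized to positive control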;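 note: 100% = tunicamycin at 10 µg/mL and 0% = DMSO alone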
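measured by = luciferase luminescence | assay system = CHO-CHOP cells, stable luciferase reporter of PERK-eIF2a-CHOP signalling | amount = 500 reporter cells seeded per well | timing = 6 h compound exposure at 37 °C after overnight seeding | controls = positive tunicamycin 10 µg/mL, negative DMSO alone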
UPR XBP1 act – adaptive UPR (XBP1) activation. 330,000 compounds, 0.33% hits. activation, % at 20 µM. CHO-XBP1 luciferase reporter, IRE1-XBP1 UPR activation, luminescence; percent of tunicamycin response, DMSO as zero;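 active = versus positive control, 20 µM dose yields 30% or more activation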;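 note: 100% = tunicamycin at 10 µg/mL and 0% = DMSO only wells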
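incubation = overnight seeding at 37 °C, 6 h compound treatment at 37 °C | assay system = CHO-XBP1 cells stably carrying IRE1-XBP1-driven luciferase reporter | input = 1000 cells per well | detection = luciferase luminescence | dosing = single point, 20 µM final compound, 1% DMSO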
PvdQ inh – blocks Pseudomonas aeruginosa PvdQ acylase activity | inhibition, % at 10 µM | AID 488965 | 340,000 compounds, 0.063% hits | purified PvdQ acylase, fluorescence plate reader; in the data active = inhibition above about 30%, passing the limit was not always enough;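 note: 0% = vehicle neutral wells and 100% = reference inhibitor wells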
CHOP inhibitor – CHOP inhibition in unfolded protein response; AID 2732; CHO-K1 CHOP-promoter luciferase, tunicamycin-induced, 15-18 h; 220,000 compounds, 3.8% hits; inhibition, % at 10 µM;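 active = compounds that reduced the stress-induced luciferase reporter signal by more than about 70% of percent inhibition, limit read from the data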;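 note: 0% = tunicamycin plus vehicle and 100% = wells without tunicamycin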
* marks the source's active call; other numbers are inactive results; . = no result given. The entries come from a sample that favours hits as a whole.

SMILES	CHOP UPR activ	UPR XBP1 act	PvdQ inh	CHOP inhibitor
O=[N+]([O-])c1cccnc1N1CCC(c2cc(-c3ccc(Cl)cc3Cl)n[nH]2)CC1	-1	1	12	92*
O=C1[C@H](Cc2ccccc2)NCC=CC[C@H](c2ccc(Cl)cc2)N1Cc1ccc(Cl)cc1	.	.	5	.
Cc1cnc(NC(=O)c2cc(-c3ccccc3)nn2-c2ccccc2)s1	.	.	-9	.
FC(F)(F)c1cccc(NC(=S)N2CCN(c3ccccc3)CC2)c1	3	-5	0	80*
Cc1ccc(Cl)c2c1=NC(=O)C=2c1[nH]c(=S)[nH]c1O	-2	-2	-9	44
Cc1ccc(SCC(=O)OCC(=O)NCCCc2ccccc2)cc1	1	1	-5	.
COc1ccc(N=Cc2c(O)n(-c3ccc(OC)cc3)c(=O)c3ccccc23)cc1	2	20	7	72*
Cc1ccsc1/C=N/NC(=O)CSCc1ccc(Cl)cc1	-3	-5	-14	92*
Cc1cc(NC(=O)c2c(F)c(F)c(F)c(F)c2F)no1	-1	-1	63*	34
COCCn1c(SCC(=O)Nc2ccccc2C)nc2c(oc3ccccc32)c1=O	-1	0	1	79*
O=C(Oc1cccc2cccnc12)c1cccc(N2C(=O)C3C4CCC(C4)C3C2=O)c1 (stereo not given)	2	0	.	84*
COc1ccc(NC(=O)CN(c2ccc(OC)c(Cl)c2)S(=O)(=O)c2ccccc2)cc1	1	-3	-17	.
N#CC1=C(N)C(C#N)(C#N)[C@H](c2ccoc2)[C@H]2CN(Cc3ccccc3)CC=C12	0	37*	-11	.
O=C(N/N=C/c1cccs1)C(=O)Nc1cccc(Cl)c1	2	7	9	59
Cc1cc(C)cc(OCC(=O)NCC2CCCO2)c1 (stereo not given)	-8	-8	10	73*
CC(C)c1ccc(C(C)NCCS(=O)(=O)c2ccc(Cl)cc2)cc1 (stereo not given)	-4	-7	-6	.
CCOC(=O)N1CCC(NS(=O)(=O)c2ccc3c(c2)CCN3C(C)=O)CC1	-1	-1	-17	73*
Cc1ccc2nc(-c3ccc(NC(=O)CN4C(=O)c5ccccc5C4=O)cc3)sc2c1	3	10	-16	26
Cc1ccccc1Cn1c(=O)n(-c2ccccc2)c(=O)c2ccc(C(=O)NCc3ccco3)cc21	1	-1	-12	81*
COc1ccc(CCNC(=O)c2cc(S(=O)(=O)N3CCCCC3)c[nH]2)cc1OC	-2	-4	-7	.
Cc1ccc(C(=O)NC(=S)Nc2cc(C(F)(F)F)ccc2Cl)cc1	1	7	-10	12
N#Cc1nc(COc2ccc(Br)cc2)oc1N1CCN(Cc2ccccc2)CC1	.	.	3	74*
Cc1ccc(NC(NC(=O)c2cccs2)C(Cl)(Cl)Cl)cc1C (stereo not given)	-1	0	-10	80*
Cc1ccc(S(=O)(=O)NCc2ccccc2)cc1C(=O)NCC1CCCO1 (stereo not given)	0	2	-15	.
Cc1cccc(NC(=O)CNc2cc(C)ccc2C)c1	3	0	4	77*
SMILES	CHOP UPR activ	UPR XBP1 act	PvdQ inh	CHOP inhibitor
C=CCOc1nc2c(c(=O)n(C)c(=O)n2C)n1Cc1c(Cl)cccc1Cl	-2	4	-13	86*
CC1CCN(S(=O)(=O)c2ccc(S(=O)(=O)N3CCC4(CC3)OCCO4)cc2)CC1	0	-2	-14	-5
C[C@H]1COC(=O)[C@H](CC(=O)OC(C)(C)C)C/C=C\C[C@H](CC(=O)N(CCO)Cc2ccccc2)C(=O)N1	1	-2	7	.
CCCCOc1ccc(CSCCN)cc1Cl	4	0	-13	73*
Clc1cccc(-c2ccnc3nc(-n4cccc4)nn23)c1	-1	1	-12	76*
N#Cc1nc(Cc2cccc3ccccc23)oc1N1CCCCC1	-1	4	8	76*
COC(=O)c1sc2nc(C)nc(SCC(=O)Nc3sccc3C(N)=O)c2c1C	-1	-1	0	.
O=C(O)c1cc(NC(=O)c2ccc(Cl)c([N+](=O)[O-])c2)cc(C(=O)O)c1	1	-3	-19	2
COC(=O)c1ccc2c(=O)n(Cc3ccc(C(=O)NC4CCCC4)cc3)c(=S)[nH]c2c1	4	12	22	85*
CCOc1ccc(OCc2cccc(C(=O)O)c2)cc1	-10	-6	-6	109*
Cc1cc(C)n(-c2nc3ccccc3nc2N2CCC(C)CC2)n1	0	0	-3	32
CCCCS(=O)CC(COC)OC(=O)c1ccccc1 (stereo not given)	0	3	-13	17
Cc1ccc(-c2[nH][nH]c(=O)c(=O)c2N=Nc2ccccc2)cc1	0	5	-13	75*
CC(C)CC(=O)Nc1cc2nn(-c3ccccc3)nc2cc1Cl	3	0	-18	85*
COc1ccccc1C1Nc2cccc3cccc(c23)N1	1	3	-7	87*
COc1ccc2[nH]c3c(c2c1)CCN1C(=O)C(CC(=O)NCCCn2ccnc2)C[C@H](C(=O)N2CCCCC2)[C@@]31C (stereo not given in full)	0	-2	4	.
COc1ccc(-c2ccc(OC)cc2)cc1	7	4	52*	2
O=[N+]([O-])c1ccc(-c2ccc(C=Nc3cccc4ccccc34)o2)cc1	-1	1	17	41
CCCCc1ccc(Nc2ncccc2C#N)cc1	2	1	19	45
O=C(COC(=O)CC12CC3CC(CC(C3)C1)C2)Nc1ncc(Cl)cc1Cl	2	-1	-6	77*
Fc1ccc(-c2nnc(NC3=NCCCCC3)o2)cc1	-8	-11	4	75*
Cc1nn(CC(O)CN2c3ccccc3Sc3ccccc32)c(C)c1Br (stereo not given)	-2	-1	-3	77*
C=C[C@H]1CN2CCC1C[C@@H]2[C@@H](O)c1ccnc2ccc(OC)cc12 (stereo not given in full)	.	.	.	-19
Cc1ccc(-c2nc(CSCC(=O)N3CCN(c4ccccn4)CC3)c(C)o2)cc1	-2	5	-5	78*
O=C(O)c1ccccc1NC(=O)N1CCOCC1	0	2	2	-4
O=[N+]([O-])c1cc(Cl)c(O)c2ncccc12	0	-2	1	28
COc1ccc(/C=C(\NC(=O)c2ccccc2)C(=O)NC2CCS(=O)(=O)C2)cc1 (stereo not given)	0	-1	-2	7
N#CC(C#N)=C(N)CSc1cccc[n+]1[O-]	1	-2	-9	15
N/C(=N\c1nc2ccccc2o1)NC(=O)c1ccccc1NC(=O)c1ccccc1	0	5	5	38
O=[N+]([O-])c1ccc(-c2nn(-c3ccccc3)cc2/C=N/n2c(-c3ccncc3)n[nH]c2=S)cc1	3	1	-14	94*

Screens as filed in PubChem BioAssay.
